Assay results: ChEMBL document CHEMBL4130356, “Design, synthesis and 2D QSAR study of novel pyridine and quinolone hydrazone derivatives as potential antimicrobial and antitubercular agents” (Eur J Med Chem, 2017)
In brackets after ≈: the same amount, converted by molar mass. Activity calls are given as the source filed them. The rule behind the calls is not given here.

Legend:
Escherichia coli [1] = test: Antimicrobial activity against Escherichia coli RCMB 010052 assessed as diameter of zone inhibition at 100 ug/ml after 24 hrs by agar well diffusion assay; format: functional; details: RCMB 010052, 24 h, read-out: DIZ
Procedure, shortened: (§1)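 Agar well diffusion on nutrient agar plates seeded with the bacterium, using 1 cm wells. Plates were held at 4°C for 1 h for diffusion, then incubated at 37°C. Inhibition zone diameters were measured at 24 h. Ciprofloxacin was the positive control. Run in triplicate, with the mean zone reported.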

Escherichia coli [2] = test: Antimicrobial activity against Escherichia coli RCMB 010052 after 24 hrs by serial dilution method; format: functional; details: RCMB 010052, 24 h
Procedure, shortened: (§2)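 Serial twofold dilution in microtiter plates starting from a 100 mmol stock in DMSO; final concentrations 125 down to 0.12 […]. Incubated at 37°C and read on a microplate reader after 24 h. Ciprofloxacin was the reference. Run in triplicate, with the average taken. MIC was the lowest concentration inhibiting growth.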

Pseudomonas aeruginosa [3] = test: microbe, parasite or virus in culture; details: RCMB 010043, 24 h, read-out: DIZ
Pseudomonas aeruginosa [4] = test: microbe, parasite or virus in culture; details: RCMB 010043, 24 h
Aspergillus fumigatus [5] = test: Antimicrobial activity against Aspergillus fumigatus RCMB 02568 after 48 hrs by serial dilution method; format: functional; details: RCMB 02568, 48 h
Procedure, shortened: as §2, with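 “28°C” for “37°C”, “48” for “24”, “Amphotericin B” for “Ciprofloxacin”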

Aspergillus fumigatus [6] = test: Antimicrobial activity against Aspergillus fumigatus RCMB 02568 assessed as diameter of zone inhibition at 100 ug/ml after 48 hrs by agar well diffusion assay; format: functional; details: RCMB 02568, 48 h, read-out: DIZ
Procedure, shortened: (§3)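 Agar well diffusion on malt agar plates seeded with the fungus, using 1 cm wells. Plates were held at 4°C for 1 h for diffusion, then incubated at 28°C. Inhibition zone diameters were measured at 48 h. Amphotericin B was the positive control. Run in triplicate, with the mean zone reported.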

Candida albicans [7] = test: Antimicrobial activity against Candida albicans RCMB 05036 assessed as diameter of zone inhibition at 100 ug/ml after 48 hrs by agar well diffusion assay; format: functional; details: RCMB 05036, 48 h, read-out: DIZ; procedure, shortened: as §3
Streptococcus pneumoniae [8] = test: Antimicrobial activity against Streptococcus pneumoniae RCMB 010010 assessed as diameter of zone inhibition at 100 ug/ml after 24 hrs by agar well diffusion assay; format: functional; details: RCMB 010010, 24 h, read-out: DIZ; procedure, shortened: as §1
Staphylococcus aureus [9] = test: Antimicrobial activity against Staphylococcus aureus RCMB 010028 assessed as diameter of zone inhibition at 100 ug/ml after 24 hrs by agar well diffusion assay; format: functional; details: RCMB 010028, 24 h, read-out: DIZ; procedure, shortened: as §1
Candida albicans [10] = test: Antimicrobial activity against Candida albicans RCMB 05036 after 48 hrs by serial dilution method; format: functional; details: RCMB 05036, 48 h
Procedure, shortened: as §2, with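 “28°C” for “37°C”, “48” for “24”, “Amphotericin B” for “Ciprofloxacin”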

Streptococcus pneumoniae [11] = test: Antimicrobial activity against Streptococcus pneumoniae RCMB 010010 after 24 hrs by serial dilution method; format: functional; details: RCMB 010010, 24 h; procedure, shortened: as §2
Staphylococcus aureus [12] = test: Antimicrobial activity against Staphylococcus aureus RCMB 010028 after 24 hrs by serial dilution method; format: functional; details: RCMB 010028, 24 h; procedure, shortened: as §2
[13] = tested on: Mycobacterium tuberculosis; test: Antimycobacterial activity against Mycobacterium tuberculosis RCMB 010126 clinical isolate after 7 days by MABA; format: functional; details: Mycobacterium tuberculosis, RCMB 010126, 168 h
Procedure, shortened: (§4)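 Inoculum from fresh LJ culture resuspended in 7H9-S broth with casitone, glycerol and OADC, adjusted to McFarland No. 1 and diluted 1:20. Serial two-fold compound dilutions in 7H9-S; isoniazid reference. Incubated 7 days at 37°C in air, then Alamar blue added and incubated overnight. Percent inhibition = 1 − (test well/growth-control mean) × 100; MIC = lowest concentration preventing blue-to-pink change.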

[14] = tested on: Mycobacterium tuberculosis; test: Antimycobacterial activity against Mycobacterium tuberculosis RCMB 010126 clinical isolate assessed as inhibition zone after 7 days by MABA; format: functional; procedure, shortened: as §4
WI-38 = test: Cytotoxicity against human WI38 cells assessed as reduction in cell viability after 24 hrs by crystal violet staining-based colorimetric method; details: WI-38, 24 h
Procedure, shortened: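 WI-38 cells were grown in DMEM with 10% FBS at 37°C and 5% CO2, then seeded at 1×10^4 cells/well. Serial twofold dilutions were added, three wells per concentration. Viability was read by crystal violet stain, solubilised in 30% acetic acid, at 490 nm. Run in triplicate. IC50 was estimated from dose-response plots.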

[15] = Selectivity index, ratio of IC50 for human WI38 cells to MIC for Mycobacterium tuberculosis RCMB 010126 clinical isolate; format: toxicity; details: read-out: Selectivity Index
Procedure, shortened: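 WI-38 human lung fibroblasts grown in DMEM with 10% FBS at 37°C and 5% CO2, seeded at 1×10^4 cells/well, and exposed to serial two-fold dilutions in triplicate. Viability read by crystal violet stain at 490 nm. IC50 taken from dose-response plots. Ratio uses this IC50 against the MABA MIC for M. tuberculosis.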

Escherichia coli [16] = test: Potency index, ratio of ciprofloxacin MIC to test compound MIC for Escherichia coli RCMB 010052; format: functional
Streptococcus pneumoniae [17] = test: Potency index, ratio of ampicillin MIC to test compound MIC for Streptococcus pneumoniae RCMB 010010; format: functional
Pseudomonas aeruginosa [18] = details: RCMB 010043, 100 ug/ml
Pseudomonas aeruginosa [19] = details: RCMB 010043

| Structure (SMILES) | zone of inhibition at 100 µg/mL (Escherichia coli [1]) [mm] | MIC (Escherichia coli [2]) [µg/mL] | zone of inhibition at 100 µg/mL (Pseudomonas aeruginosa [3]) [mm] | MIC (Pseudomonas aeruginosa [4]) [µg/mL] | MIC (Aspergillus fumigatus [5]) [µg/mL] | zone of inhibition at 100 µg/mL (Aspergillus fumigatus [6]) [mm] | zone of inhibition at 100 µg/mL (Candida albicans [7]) [mm] | zone of inhibition at 100 µg/mL (Streptococcus pneumoniae [8]) [mm] | zone of inhibition at 100 µg/mL (Staphylococcus aureus [9]) [mm] | MIC (Candida albicans [10]) [µg/mL] | MIC (Streptococcus pneumoniae [11]) [µg/mL] | MIC (Staphylococcus aureus [12]) [µg/mL] | MIC [13] [µg/mL] | inhibition zone (IZ) [14] [mm] | IC50 (WI-38) [µg/mL] | selectivity ratio [15] | Ratio (Escherichia coli [16]) | Ratio (Streptococcus pneumoniae [17]) | DIZ (Pseudomonas aeruginosa [18]) | MIC (Pseudomonas aeruginosa [19]) |
| --- | --- | --- | --- | --- | --- | --- | --- | --- | --- | --- | --- | --- | --- | --- | --- | --- | --- | --- | --- | --- |
| O=C(O)c1cn(C2CC2)c2cc(N3CCNCC3)c(F)cc2c1=O [CIPROFLOXACIN] | 23.4 | 0.98 (≈ 2.96 µM) | 20.6 | 1.95 (≈ 5.89 µM) |  |  |  |  |  |  |  |  |  |  |  |  |  |  |  |  |
| COc1cc(/C=N/NC(=O)c2ccc(-c3cccc(Cl)c3)nc2C)cc(OC)c1OC | 25.3 | 0.49 (≈ 1.11 µM) |  |  | 0.98 (≈ 2.23 µM) | 23.3 | 21.4 | 23.1 | 21.3 | 0.49 (≈ 1.11 µM) | 0.49 (≈ 1.11 µM) | 1.95 (≈ 4.43 µM) | 0.78 (≈ 1.77 µM) | 70.48 | 495 (≈ 1130 µM) | 635 | 2 | 2 | inactive | inactive |
